Source: the array DNA melting data of Ke et al. (doi:10.1101/2024.01.08.574731)

What was measured:
[1] = melting temperature; fluorescence melt of hairpins on a sequencing array, two-state fit, raised by 9.35 °C to match UV melts; conditions: sodium 0.088 M
Outline: (§1)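 With Cy3 and quencher oligos annealed, library hairpins on a sequenced MiSeq flow cell were imaged for Cy3 fluorescence in 50 mM Na-HEPES pH 8.0, 25 mM NaCl, in 2.5 °C steps up to 60 °C. Melting temperature and folding enthalpy were derived from bootstrapped two-state fits of signals normalised to pre-quench Cy3 and to control constructs. Four replicates were combined by inverse variance, with fitted temperatures raised by 9.35 °C to match UV melts.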

[2] = folding enthalpy; higher = less favourable; fluorescence melt of hairpins on a sequencing array, two-state fit; conditions: sodium 0.088 M
Outline: as §1

Sequence	Tm [1]	folding enthalpy [2]
GCGAAAGGAAACTTCCGC (((.(((....))).)))	42.5 °C	-27.1 kcal/mol
GCGAAATATCGC ((((....))))	45.2 °C	-18.6 kcal/mol
GCGAACGAAAGTTATCGC ((((((....)))..)))	44.1 °C	-23.1 kcal/mol
GCGAACGAAAGTTCCGC ((((((....))).)))	54 °C	-29.9 kcal/mol
GCGAACGGAAACGTTTGC ((.((((....)))).))	56.4 °C	-46.8 kcal/mol
GCGAACTCTCGC ((((....))))	46.8 °C	-24.8 kcal/mol
GCGAACTGTCGC ((((....))))	45.5 °C	-21.4 kcal/mol
GCGAACTTCGC ((((...))))	48.5 °C	-17.3 kcal/mol
GCGAAGAAATTCGC (((((....)))))	55.5 °C	-28.3 kcal/mol
GCGAAGAGTCGC ((((....))))	48.4 °C	-11.8 kcal/mol
GCGAAGATCGC ((((...))))	49.5 °C	-13.7 kcal/mol
GCGAAGCCTCGC ((((....))))	50.6 °C	-8.82 kcal/mol
GCGAAGCGAAAGCCACGC (((..((....))..)))	42.5 °C	-8.54 kcal/mol
GCGAAGCGAAAGCGTGGC ((.(.((....)).).))	47.3 °C	-10.5 kcal/mol
GCGAAGCGAAAGCGTTGC ((.(.((....)).).))	47.7 °C	-12.4 kcal/mol
GCGAAGCGAAAGCTACGC (((.(((....))).)))	55 °C	-40.4 kcal/mol
GCGAAGCGAAAGCTATGC ((..(((....)))..))	40.7 °C	-7.44 kcal/mol
GCGAAGCGAAAGCTCGGC ((..(((....)))..))	43.5 °C	-8.3 kcal/mol
GCGAAGCGAAAGCTCTGC ((..(((....)))..))	39.7 °C	-7.9 kcal/mol
GCGAAGGCTCGC ((((....))))	46.9 °C	-14.4 kcal/mol
GCGAAGTCGAAAGACCGC (((..(((....))))))	52.5 °C	-26.9 kcal/mol
GCGAATAATCGC ((((....))))	46.2 °C	-14 kcal/mol
GCGAATAGTCGC ((((....))))	44.7 °C	-17.4 kcal/mol
GCGAATCCGAAAGGACGC (((..(((....))))))	48.7 °C	-26.1 kcal/mol
GCGAATCTTCGC ((((....))))	52.8 °C	-28 kcal/mol

Sequence	Tm [1]	folding enthalpy [2]
GCGAATGTCGC ((((...))))	46.7 °C	-17.6 kcal/mol
GCGACAACGAAAGTTCGC (((..(((....))))))	49.4 °C	-28.6 kcal/mol
GCGACAAGTCGC ((((....))))	58 °C	-30 kcal/mol
GCGACACCGAAAGGTCGC (((..(((....))))))	61.1 °C	-34.6 kcal/mol
GCGACACGTCGC ((((....))))	61.4 °C	-28.3 kcal/mol
GCGACAGCGAAAGCTCGC (((..(((....))))))	46.7 °C	-14.6 kcal/mol
GCGACAGGAAACTGCCGC (((.(((....))).)))	55.9 °C	-46.4 kcal/mol
GCGACATCTCGC ((((....))))	46.5 °C	-24.2 kcal/mol
GCGACCGAAAGGTAACGC ((((((....)))..)))	51.9 °C	-29.6 kcal/mol
GCGACCGAAAGGTCACGC ((((((....)))..)))	61.1 °C	-16.9 kcal/mol
GCGACCGAAAGGTCCGC ((((((....))).)))	66.4 °C	-18.5 kcal/mol
GCGACCGAAAGGTGGCGC ((((((....)))..)))	66.9 °C	-31.5 kcal/mol
GCGACGACTCGC ((((....))))	45.8 °C	-17 kcal/mol
GCGACGCCGAAAGGCCGC (((..(((....))))))	58.1 °C	-19.1 kcal/mol
GCGACGCCTCGC ((((....))))	50.1 °C	-16.9 kcal/mol
GCGACGCGAAAGCCCCGC (((..((....))..)))	44.4 °C	-15.2 kcal/mol
GCGACGCGAAAGCCGCGC (((..((....))..)))	67.1 °C	-23.6 kcal/mol
GCGACGCGAAAGCTGCGC (((..((....))..)))	61.9 °C	-23.7 kcal/mol
GCGACGCGAAAGCTTAGC ((.(.((....)).).))	48.9 °C	-24.8 kcal/mol
GCGACGCTCGC ((((...))))	50 °C	-15.3 kcal/mol
GCGACGGATCGC ((((....))))	46.8 °C	-14.9 kcal/mol
GCGACGGGAAACCGCCGC (((.(((....))).)))	64.2 °C	-45.2 kcal/mol
GCGACGTATCGC ((((....))))	50.5 °C	-14.6 kcal/mol
GCGACTACGAAAGTACGC (((..(((....))))))	42.5 °C	-25.8 kcal/mol
GCGACTACTCGC ((((....))))	46.6 °C	-23.2 kcal/mol

Sequence	Tm [1]	folding enthalpy [2]
GCGACTCGAAAGAGCCGC (((.(((....))).)))	60.2 °C	-47 kcal/mol
GCGACTCTCGC ((((...))))	49.3 °C	-22.2 kcal/mol
GCGACTCTTCGC ((((....))))	50.6 °C	-23 kcal/mol
GCGACTGCTCGC ((((....))))	50.4 °C	-16.5 kcal/mol
GCGACTGGAAACAGTTGC ((.((((....)))).))	55.5 °C	-45.4 kcal/mol
GCGACTTTTCGC ((((....))))	49 °C	-21.6 kcal/mol
GCGAGAACGAAAGTTCGC (((..(((....))))))	55.4 °C	-15 kcal/mol
GCGAGAACTCGC ((((....))))	54.9 °C	-27.4 kcal/mol
GCGAGACTCGC ((((...))))	49 °C	-10.2 kcal/mol
GCGAGATCGAAAGATCGC (((..(((....))))))	52.1 °C	-24.3 kcal/mol
GCGAGCGAAAGCTACGC ((((((....))).)))	62.6 °C	-18 kcal/mol
GCGAGCGAAAGCTATCGC ((((((....)))..)))	54.6 °C	-23.3 kcal/mol
GCGAGCGAAAGCTCCGC ((((((....))).)))	65.4 °C	-18.2 kcal/mol
GCGAGCGAAAGCTGACGC ((((((....)))..)))	51.1 °C	-24.7 kcal/mol
GCGAGCGGAAACACCCGC (((.(.(....).).)))	36.4 °C	-13.8 kcal/mol
GCGAGCGGAAACACTCGC (((((.(....).)))))	56.2 °C	-48.3 kcal/mol
GCGAGCGGAAACGTTCGC ((((.((....)).))))	63.4 °C	-41.2 kcal/mol
GCGAGCTCGAAAGAGCGC (((..(((....))))))	54.9 °C	-9.24 kcal/mol
GCGAGGCGAAAGCATGGC ((.(.((....)).).))	49.3 °C	-16.4 kcal/mol
GCGAGGCGAAAGCATTGC ((.(.((....)).).))	54.3 °C	-22.5 kcal/mol
GCGAGGCGAAAGCCAAGC ((..(((....)))..))	69.2 °C	-20.5 kcal/mol
GCGAGGCGAAAGCCCCGC (((.(((....))).)))	68.5 °C	-26.6 kcal/mol
GCGAGGCGAAAGCCCGGC ((..(((....)))..))	63.8 °C	-10.5 kcal/mol
GCGAGGCGAAAGCGCCGC (((..((....))..)))	63.8 °C	-12.5 kcal/mol
GCGAGGCGAAAGCGTAGC ((.(.((....)).).))	51 °C	-15.4 kcal/mol

Sequence	Tm [1]	folding enthalpy [2]
GCGAGGCGAAAGCGTGGC ((.(.((....)).).))	48.9 °C	-15.2 kcal/mol
GCGAGGCGAAAGCTGCGC (((..((....))..)))	65.1 °C	-29.5 kcal/mol
GCGAGGCGTCGC ((((....))))	56.6 °C	-14.7 kcal/mol
GCGAGGGGAAACCCCCAC (.(.(((....))).).)	28.6 °C	-10.9 kcal/mol
GCGAGGGGAAACCCTCAC (.(((((....))))).)	45.2 °C	-13.7 kcal/mol
GCGAGGGGAAACTCTCGC (((((.(....).)))))	58 °C	-40.3 kcal/mol
GCGAGTCCGAAAGGACGC (((..(((....))))))	53 °C	-9.26 kcal/mol
GCGAGTCGAAAGACCGC (((.(((....))))))	66.8 °C	-35.1 kcal/mol
GCGAGTCTCGC ((((...))))	50.1 °C	-19.8 kcal/mol
GCGAGTGATCGC ((((....))))	54.3 °C	-21.9 kcal/mol
GCGAGTGGAAACACCCGC (((.(((....))).)))	51.9 °C	-26.4 kcal/mol
GCGAGTGGAAACACTTGC ((.((((....)))).))	53.6 °C	-39.2 kcal/mol
GCGAGTTCGAAAGAACGC (((..(((....))))))	49.5 °C	-11.8 kcal/mol
GCGATAAGTCGC ((((....))))	49.8 °C	-18.9 kcal/mol
GCGATACGTCGC ((((....))))	54.4 °C	-30.6 kcal/mol
GCGATACTTCGC ((((....))))	52.7 °C	-25.9 kcal/mol
GCGATAGATCGC ((((....))))	49.7 °C	-21.7 kcal/mol
GCGATAGCTCGC ((((....))))	65.8 °C	-9.76 kcal/mol
GCGATCATCGC ((((...))))	49.6 °C	-19.5 kcal/mol
GCGATCGAAAGATCCCGC ((((((....)))..)))	37.1 °C	-17.7 kcal/mol
GCGATCGAAAGATCCGC ((((((....))).)))	52 °C	-28.8 kcal/mol
GCGATCGAAAGATCTCGC ((((((....)))..)))	44.1 °C	-20.2 kcal/mol
